ChEMBL document CHEMBL1275442, “Pharmacokinetics and tissue distribution of anidulafungin in rats” (Antimicrob Agents Chemother, 2008)
Values after ≈ are worked out from the molar mass of the structure shown. *1 amine or outer side, *2 acyl side, *3 side chain or, on linkers, in order; H or OH if unused. Where a SMILES comes first, the peptide text is derived from it. Bridges are numbered along the chain shown (N, C = ends). [ ]: non-standard residue; d: D form. The star is where a group is joined. hTyr(3S-OH,4S-OH,3'-OSO3H) = N[C@H](C(=O)O)[C@H](O)[C@@H](O)c1ccc(O)c(OS(=O)(=O)O)c1; pTerphenylCO(4''-OnC5H11) = CCCCCOc1ccc(-c2ccc(-c3ccc(C(=O)*)cc3)cc2)cc1; Orn(4R-OH,5R-OH) = O=C([C@H](C[C@@H](O)[C@@H](O)N[*:3])N[*:1])[*:2]; hTyr(3S-OH,4S-OH) = N[C@H](C(=O)O)[C@H](O)[C@@H](O)c1ccc(O)cc1; Pro(3S-OH,4S-Me) = C[C@H]1CN[C@H](C(=O)O)[C@H]1O; X1 = CCCCCOc1ccc(-c2cc(-c3ccc(C(=O)*)cc3)no2)cc1; Gln(3R-OH) = NC(=O)C[C@@H](O)[C@H](N)C(=O)O; Hyp = O=C(O)[C@@H]1C[C@@H](O)CN1

Legend:
Aspergillus fumigatus = assay: Antifungal activity against Aspergillus fumigatus; format: functional
[1] = Total body clearance in F344 rat at 5 mg/kg, iv administered as single bolus dose; format: ADME, organism-based; set-up: dose 5 mg/kg, route intravenous; details: in vivo
Procedure, shortened: (§1)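 F344 males, 10 to 11 weeks old and 223.6 to 243.8 g, got a single 5 mg/kg iv dose of [14C]anidulafungin over about 5 min. Plasma and tissues were collected predose and at 0.083 to 72 h, n = 3 per time point. Parent drug was quantified by HPLC-UV, with LLOQ/ULOQ of 20/5,120 ng/ml in plasma and 220/56,320 ng/g in tissue. Noncompartmental parameters came from a composite mean concentration-time profile.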

Aspergillus flavus = assay: Antifungal activity against Aspergillus flavus; format: functional
[2] = Volume of distribution in F344 rat at 5 mg/kg, iv administered as single bolus dose; format: ADME, organism-based; set-up: dose 5 mg/kg, route intravenous; details: in vivo; procedure, shortened: as §1
Candida = assay: Antifungal activity against Candida sp.; format: functional
[3] = Ratio of AUC (0 to infinity) in F344 rat liver to AUC (0 to infinity) in F344 rat plasma at 5 mg/kg, iv administered as single bolus dose; format: ADME, organism-based; set-up: dose 5 mg/kg, route intravenous; details: liver and plasma
Procedure, shortened: (§2)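 Male F344 rats, 10–11 weeks old, 223.6–243.8 g, given a single IV dose of [¹⁴C]-labelled drug over about 5 min. Tissue and plasma sampled predose and at 0.083–72 h, n = 3 per time point. Parent drug measured by HPLC-UV; tissue LLOQ 220 ng/g, plasma LLOQ 20 ng/ml. AUC0-∞ by noncompartmental analysis of the composite mean profile; ratio is tissue AUC over plasma AUC.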

[4] = Ratio of AUC (0 to infinity) in F344 rat kidney to AUC (0 to infinity) in F344 rat plasma at 5 mg/kg, iv administered as single bolus dose; format: ADME, organism-based; set-up: dose 5 mg/kg, route intravenous; details: kidney and plasma; procedure, shortened: as §2
[5] = Ratio of AUC (0 to infinity) in F344 rat lung to AUC (0 to infinity) in F344 rat plasma at 5 mg/kg, iv administered as single bolus dose; format: ADME, organism-based; set-up: dose 5 mg/kg, route intravenous; details: lung and plasma; procedure, shortened: as §2
[6] = Ratio of AUC in rat liver to AUC in rat plasma at 1 mg/kg, iv; format: ADME, organism-based; set-up: dose 1 mg/kg, route intravenous; details: liver and plasma, read-out: Ratio AUC
[7] = Ratio of AUC in rat lung to AUC in rat plasma at 1 mg/kg, iv; format: ADME, organism-based; set-up: dose 1 mg/kg, route intravenous; details: lung and plasma, read-out: Ratio AUC
[8] = Ratio of AUC in rat kidney to AUC in rat plasma at 1 mg/kg, iv; format: ADME, organism-based; set-up: dose 1 mg/kg, route intravenous; details: kidney and plasma, read-out: Ratio AUC

SMILES: CCCCCOc1ccc(-c2ccc(-c3ccc(C(=O)N[C@H]4C[C@@H](O)[C@@H](O)NC(=O)[C@@H]5[C@@H](O)[C@@H](C)CN5C(=O)[C@H]([C@@H](C)O)NC(=O)[C@H]([C@H](O)[C@@H](O)c5ccc(O)cc5)NC(=O)[C@@H]5C[C@@H](O)CN5C(=O)[C@H]([C@@H](C)O)NC4=O)cc3)cc2)cc1 [ANIDULAFUNGIN] ({pTerphenylCO(4''-OnC5H11)}-[Orn(4R-OH,5R-OH)]T[Hyp][hTyr(3S-OH,4S-OH)]T[Pro(3S-OH,4S-Me)]; lactam 1-C)
- MIC90 (Aspergillus fumigatus): 0.03 µg/mL (≈ 0.0263 µM)
- clearance [1]: 1.4 mL/min/kg
- MIC90 (Aspergillus flavus): 0.08 µg/mL (≈ 0.0702 µM)
- Vd [2]: 2.2 L/kg
- MIC90 (Candida): 0.06 µg/mL (≈ 0.0526 µM)

SMILES: CC[C@H](C)C[C@H](C)CCCCCCCCC(=O)N[C@H]1C[C@@H](O)[C@@H](NCCN)NC(=O)[C@@H]2[C@@H](O)CCN2C(=O)[C@H]([C@H](O)CCN)NC(=O)[C@H]([C@H](O)[C@@H](O)c2ccc(O)cc2)NC(=O)[C@@H]2C[C@@H](O)CN2C(=O)[C@H]([C@@H](C)O)NC1=O [CASPOFUNGIN]
- Kp [3]: 12.4
- Kp [4]: 10.7
- Kp [5]: 10.4

SMILES: CCCCCOc1ccc(-c2cc(-c3ccc(C(=O)N[C@H]4C[C@@H](O)[C@@H](O)NC(=O)[C@@H]5[C@@H](O)[C@@H](C)CN5C(=O)[C@H]([C@H](O)CC(N)=O)NC(=O)[C@H]([C@H](O)[C@@H](O)c5ccc(O)c(OS(=O)(=O)O)c5)NC(=O)[C@@H]5C[C@@H](O)CN5C(=O)[C@H]([C@@H](C)O)NC4=O)cc3)no2)cc1 [MICAFUNGIN] (X1-[Orn(4R-OH,5R-OH)]T[Hyp][hTyr(3S-OH,4S-OH,3'-OSO3H)][Gln(3R-OH)][Pro(3S-OH,4S-Me)]; lactam 1-C)
- Kp [6]: 7.8
- Kp [7]: 3.6
- Kp [8]: 3.2
